Assay outcomes: PubChem BioAssay, several laboratories
PostGolgi ctrl: growth inhibition of yeast control strain, primary screen, counter-screen for post-Golgi transport modulator project | AID 738, 2007 | inhibition, % at 10 µM | efflux-deficient yeast background strain, growth absorbance A615, 16 h | 5% of 98,000 active
EphB4 antag: EphB4-ephrin-B2 interaction antagonists, primary screen, biochemical, TNYL-RAW peptide probe, fluorescence polarization; Ephrin type-B receptor 4 (Homo sapiens), P54760; EphB4 LBD / TNYL-RAW-Alexa532 peptide; inhibition, % at 7 µM; 0.15% of 97,000 active; AID 720, 2007;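 active = inhibition above the screen-wide mean inhibition plus 3 SD, cut at about 15% in these data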;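 also: 0% = DMSO wells and 100% = excess unlabeled TNYL-RAW peptide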
Plk1 PBD FP: Plk1 polo box domain binding inhibitors, primary screen, biochemical, fluorescence polarization. Plk1 PBD phosphopeptide binding. inhibition, %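 (tested at about 20 µM)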. Serine/threonine-protein kinase PLK1 (Homo sapiens), P53350. 0.13% of 97,000 active; in the data active = inhibition above about 34%, passing the limit was not always enough
Target sequence (P53350 whole entry, looked up, the tested form may be a part): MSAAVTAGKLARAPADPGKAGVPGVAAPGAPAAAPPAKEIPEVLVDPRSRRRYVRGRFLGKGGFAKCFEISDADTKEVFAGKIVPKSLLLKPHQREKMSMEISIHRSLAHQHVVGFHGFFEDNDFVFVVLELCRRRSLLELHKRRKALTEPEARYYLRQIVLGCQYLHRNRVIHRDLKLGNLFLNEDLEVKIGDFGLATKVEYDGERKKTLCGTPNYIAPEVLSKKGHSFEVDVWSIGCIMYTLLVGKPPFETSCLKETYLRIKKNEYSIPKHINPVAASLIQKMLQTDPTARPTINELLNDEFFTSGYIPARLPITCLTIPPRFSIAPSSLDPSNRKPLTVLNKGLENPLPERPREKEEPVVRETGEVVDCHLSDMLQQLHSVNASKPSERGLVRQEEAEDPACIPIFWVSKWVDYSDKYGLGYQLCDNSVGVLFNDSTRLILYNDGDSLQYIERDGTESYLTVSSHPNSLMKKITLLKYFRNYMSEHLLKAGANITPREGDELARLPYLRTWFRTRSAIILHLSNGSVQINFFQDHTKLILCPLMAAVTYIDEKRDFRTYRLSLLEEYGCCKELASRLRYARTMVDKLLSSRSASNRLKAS
PostGolgi yeast: phenotypic screen on post-Golgi transport, primary screen. post-Golgi transport phenotypic cell assay. inhibition, % at 10 µM. 0.9% of 98,000 active;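 also: yeast cells grown in 1536-well plates; yeast grown about 18 h at 30C before absorbance read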
HIV Rev-RRE inh: HIV-1 Rev-RRE binding inhibitors, primary screen, biochemical, FRET, protein-RNA interaction | Rev peptide-RRE RNA binding | inhibition, % at 8 µM | 0.79% of 97,000 active | AID 704, 2007;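 active = inhibition above the screen-wide mean plus 3 SD, cut at about 35% in these data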;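 also: 0% = median DMSO wells and 100% = median Neomycin B control wells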
Target sequence (P05866 whole entry, looked up): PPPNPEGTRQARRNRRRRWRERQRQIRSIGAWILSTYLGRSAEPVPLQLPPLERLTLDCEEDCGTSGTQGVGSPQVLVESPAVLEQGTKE
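assay system = Cy5-tagged RRE RNA duplex with fluorescein-tagged Rev peptide | incubation = 5 + 15 min at 25 °C | also added = labelled Rev peptide | measure = % inhibition of FRET ratio versus controls | benchmarks = DMSO wells as 0% and neomycin B wells as 100% inhibition | measured by = FRET fluorescence readout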
PLK1 inh: human PLK1 kinase inhibitors, primary screen, biochemical, TR-FRET. inhibition, % at 10 µM. recombinant PLK1 kinase, TR-FRET peptide phosphorylation. AID 619, 2007. 0.53% of 97,000 active;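 active = inhibition of 50% or more in the single-concentration screen; inactive = inhibition below 50%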;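 also: 0% = DMSO max control and 100% = H-89 dihydrochloride min control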
* hit, by the source's call; . = no result shown; [ ] = dose if it differs, or a comment. Shown are actives, neighbours in structure and some others; about 6.4% of the full set was active somewhere. Rule as the data show it, unless noted: active = inhibition above about 30%; inactive = the rest.

SMILES | PostGolgi ctrl | EphB4 antag | Plk1 PBD FP | PostGolgi yeast | HIV Rev-RRE inh | PLK1 inh
O=C(CSc1nc(Nc2ccccc2)nc(N2CCOCC2)n1)Nc1ccc([N+](=O)[O-])cc1 | 17.2 | 0.7 | 23.8 | 44.5* | 9.9 | -7.8
Cc1ccc(-n2nc(C)c3c2OC(N)=C(C#N)C3c2ccncc2)cc1 (centres undefined) | -1.2 | 3.0 | 9.4 | 17.1 | 1.6 | -0.4
Cc1[nH]c(-c2ccc3c(c2)OCO3)nc1C(=O)O | 30.6* | -1.1 | -1.8 | -1.5 | 3.5 | 1.8
CC(C(=O)N1CCC(C(N)=O)CC1)N(c1ccc(Oc2ccccc2)cc1)S(C)(=O)=O (centres undefined) | 18.2 | -2.7 | -14.2 | -5.2 | 2.5 | -8.8
CCOc1ccc(NS(=O)(=O)c2ccc(NC(=O)C3CCCO3)cc2)cc1 (centres undefined) | -9.9 | 4.6 | 0.0 | -3.4 | 2.3 | -12.9
O=C(OCC#CCSc1nnc(-c2ccc([N+](=O)[O-])cc2)o1)c1cccs1 | 6.5 | 3.1 | -12.5 | 3.3 | 10.9 | 3.9
O=S(=O)(NC1CCCCC1)c1ccc(Br)cc1 | 32.0* | . | . | -4.2 | . | .
Cc1onc(-c2c(Cl)cccc2Cl)c1C(=O)NCc1ccco1 | 3.0 | -7.1 | -2.8 | -7.1 | 2.9 | -4.9
COC(=O)Nc1ccc(S(=O)(=O)Nc2ccc(O)cc2)cc1 | 5.5 | 2.7 | 6.8 | 0.8 | 2.8 | -10.7
CCOc1ccc2nc(NC(=O)CCC(=O)c3cccs3)sc2c1 | 5.0 | -2.2 | 0.7 | -23.1 | 7.8 | -4.6
CCOC(=O)c1ccccc1NC(=O)CSc1nnc(COc2ccccc2C)n1C | 38.5* | 4.3 | -2.1 | 1.6 | 7.1 | 4.4
Cc1csc(NC(=O)c2sc3nc(-c4cccs4)ccc3c2N)n1 | 22.5 | -4.7 | -43.3 | 0.0 | 101.6*[fluorescence artefact?] | -16.1
CC(=Nc1ccc(O)cc1)c1sc2ccccc2c1O | -1.6 | 8.7 | -35.5 | 0.5 | 42.4* | -6.1
O=C(Nc1ccccc1F)c1ccc2nc(N3C(=O)CCC3=O)sc2c1 | 44.0* | -6.8 | 3.4 | 0.3 | 3.0 | -9.1
CCNC(=S)N1CCC(c2nc3ccccc3s2)CC1 | 44.5* | -3.4 | 7.4 | 7.2 | -3.1 | -13.0
Cc1ccc(C)c(N2CCN(C(=O)C3CCN(c4nc(C)cc(C)n4)CC3)CC2)c1 | 46.0* | 1.0 | -18.3 | 6.3 | -0.5 | -16.3
Cc1ccc(-c2cc(-c3ccccc3)c3c(N)c(S(C)(=O)=O)sc3n2)cc1 | 31.1* | -2.7 | -21.9 | 6.1 | 9.8 | -16.4
COC(=O)c1sc2ncn(-n3c(C)ccc3C)c(=O)c2c1C | 7.2 | 0.2 | -10.2 | -3.6 | 2.1 | -12.3
CCOc1ccc(-c2nc(N)ncc2-c2ccccc2)c(O)c1 | 49.8* | -0.4 | -17.8 | -2.8 | 18.4 | -17.4
Cc1ccc(S(=O)(=O)c2cc3c(=O)n4ccccc4nc3n(C)c2=N)cc1 | 32.4* | . | . | 1.9 | . | .
COC(=O)c1ccc(/C=N\NC(=O)c2ccc(C)cc2Cl)cc1 | 11.1 | -7.7 | -2.9 | -4.0 | 5.1 | -10.2
CCn1c(CCNC(=O)c2ccc(Cl)c(Cl)c2)nnc1SCCOc1ccc(OC)cc1 | 19.0 | -7.3 | -20.3 | -1.8 | 5.4 | -5.7
O=C(NCCN1CCN(c2ccccc2)CC1)c1cccn2c(=O)c3cc(Cl)ccc3nc12 | 67.7* | . | . | 7.3 | . | .
COC(=O)c1ccc(/C=N\N2CCN(Cc3ccc(C)cc3)CC2)cc1 | -11.8 | -2.5 | 9.8 | 0.0 | -0.6 | -4.3
CC(C)(C)c1ccc(OCCON2C(=O)CCC2=O)c(Cl)c1 | 33.4* | 5.0 | -2.8 | -2.1 | 16.0 | -45.3
SMILES | PostGolgi ctrl | EphB4 antag | Plk1 PBD FP | PostGolgi yeast | HIV Rev-RRE inh | PLK1 inh
N#CC(c1ccc(Cl)cc1)(c1ncc(C(F)(F)F)cc1Cl)N1CCOCC1 (centres undefined) | 14.1 | 5.6 | -4.0 | 14.0 | 5.5 | -5.8
Cc1nn2c(=O)cc(COC(=O)c3ccc(S(=O)(=O)N4CCCCC4)cc3)nc2s1 | 11.4 | 5.7 | -11.6 | -6.9 | 0.5 | -5.5
Cc1cc2c(n1-c1ccc(Br)cc1)CC(C)(C)CC2=O | 40.0* | 0.5 | -19.8 | 0.3 | 2.9 | -0.6
Cc1cc2c(cc1C)CSC(c1ccc3ccccc3c1O)SC2 | 6.5 | 5.6 | -13.9 | -12.8 | 15.1 | -6.2
COc1ccc(N2CCN(C(=O)CN(Cc3ccccc3)S(C)(=O)=O)CC2)cc1 | 0.8 | 4.5 | 16.5 | 0.2 | 4.1 | -11.6
C=CCn1c(=O)/c(=C/c2ccc(C)o2)s/c1=C(/C#N)C(=O)c1ccccc1 | 4.4 | 2.4 | -70.7 | -2.0 | 117.6*[fluorescence artefact?] | -12.0
O=C(COC(=O)C12CC3CC(CC(C3)C1)C2)NC12CC3CC(CC(C3)C1)C2 | 33.0* | 0.0 | -25.6 | 13.4 | 8.9 | -7.0
COC(=O)c1c(C)nc(C)c2c(=O)oc3ccccc3c12 | 42.2* | . | . | -4.0 | . | .
Clc1ccc(-c2noc(CN3CCCC3)n2)cc1 | 37.1* | -6.3 | -14.5 | -1.1 | 5.8 | -11.6
Cc1nn2c(-n3ccnc3)c3c(nc2c1-c1ccccc1)CCC3 | 81.3* | 2.2 | -19.8 | 74.2* | 4.4 | 20.4
CCCCCn1c(N2CCC(C(N)=O)CC2)nc2c1c(=O)[nH]c(=O)n2C | 6.1 | 7.0 | -7.1 | 19.5 | 3.3 | -11.2
CCN(CC)S(=O)(=O)c1ccc(N(C)Cc2cccnc2)nc1 | -3.0 | -4.4 | -1.3 | -13.1 | 6.2 | 2.3
CCOC(=O)c1c(C)n(C)c2cc(Br)c(C)cc12 | 11.0 | 5.6 | -3.6 | -4.8 | 14.3 | -9.0
CSC1=C(C#N)C(c2ccccc2Cl)C2=C(N1)c1ccccc1C2=O (centres undefined) | 3.5 | -4.3 | -8.7 | 0.3 | 16.7 | -17.8
COCCn1nnnc1CN1CCC(C)CC1 | . | 7.1 | 0.6 | . | 3.8 | -13.7
Cc1cc(C(c2nnnn2Cc2ccccc2)N2CCOCC2)c(C)n1-c1ccc2c(c1)OCO2 (centres undefined) | 17.4 | -4.5 | -12.4 | -12.2 | -1.0 | -1.1
COC(=O)C(OC(=O)c1ccc(OC)cc1)C(=O)OC | . | 8.8 | -6.1 | . | 4.2 | -8.8
COc1ccc(NS(=O)(=O)c2cccc(C(=O)OCC(=O)Nc3cc(C)on3)c2)cc1 | 42.2* | 1.3 | -14.5 | -19.6 | 5.4 | 0.8
CCOc1ccc2[nH]c(=O)c(CN(Cc3cccs3)C(CC)c3nnnn3C(C)(C)CC)cc2c1 (centres undefined) | 37.0* | . | . | 5.8 | . | .
COc1ccc(C(=O)Nc2nnc(C(F)(F)F)s2)cc1 | 41.8* | -1.3 | -4.5 | -3.4 | 3.2 | 8.1
COc1cccc(-c2nnc3sc(C4CCCCC4)nn23)c1 | 33.2* | 3.2 | 3.9 | 9.5 | 9.7 | -4.7
Brc1ccc(C2C3=C(Nc4ncnn42)c2ccccc2OC3c2ccncc2)cc1 (centres undefined) | 40.2* | -6.6 | -21.8 | -2.8 | 0.2 | -4.9
COc1cc(N)c(Cl)cc1NC(=O)c1ccccc1 | 39.4* | -5.8 | -10.4 | 7.8 | 7.3 | -10.1
